Laboratory results taken from ChEMBL document CHEMBL4431333, “Synthesis, Antibacterial, and Anticancer Evaluation of Novel Spiramycin-Like Conjugates Containing C(5) Triazole Arm” (J Med Chem, 2016).
≈ marks a conversion by molar mass, not a printed value. Calls of active or inactive are those of the source. The rule behind the calls is not given here.

Columns and labels:
Staphylococcus aureus [1] = test: Antibacterial activity against methicillin-resistant Staphylococcus aureus isolate 1 after 18 hrs by serial microdilution method; assay type: functional
Outline: (§1)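 Clinical MRSA isolates, confirmed by cefoxitin 30 μg disc diffusion (EUCAST) and PCR for mecA. MIC by EUCAST broth microdilution in Mueller–Hinton II broth. Compounds dissolved in DMSO and diluted in broth, tested at 0.064–64 μg mL−1. Final inoculum approximately 5 × 10^5 CFU mL−1. Read after 18 h at 35 ± 2 °C.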

Streptococcus pneumoniae = test: Antibacterial activity against Streptococcus pneumoniae ATCC 49619 after 18 hrs by serial microdilution method; assay type: functional
[2] = tested on: Staphylococcus epidermidis; test: Antibacterial activity against Staphylococcus epidermidis ATCC 12228 after 18 hrs by serial microdilution method; assay type: functional
[3] = Solubility of compound in water; assay type: physicochemical
Bacillus spizizenii = test: Antibacterial activity against Bacillus subtilis ATCC 6633 after 18 hrs by serial microdilution method; assay type: functional
[4] = tested on: Staphylococcus epidermidis; test: Antibacterial activity against Staphylococcus epidermidis ATCC 49134 after 18 hrs by serial microdilution method; assay type: functional
Micrococcus luteus = test: Antibacterial activity against Micrococcus luteus ATCC 10240 after 18 hrs by serial microdilution method; assay type: functional
Staphylococcus aureus [5] = test: Antibacterial activity against methicillin-resistant Staphylococcus aureus isolate 2 after 18 hrs by serial microdilution method; assay type: functional; outline: as §1
[6] = (§2) Selectivity index, ratio of IC50 for HDF to IC50 for human HeLa cells
MCF7 = test: Cytotoxicity against human MCF7 cells assessed as reduction in cell survival after 72 hrs by sulforhodamine B assay; assay type: functional, cell-based
[7] = (§3) Selectivity index, ratio of IC50 for HDF to IC50 for human KB cells
[8] = (§4) Selectivity index, ratio of IC50 for HDF to IC50 for human MCF7 cells
Homo sapiens [9] = organism: Homo sapiens; test: as §2
Homo sapiens [10] = organism: Homo sapiens; test: (§5) Selectivity index, ratio of IC50 for HDF to IC50 for human HepG2 cells
Homo sapiens [11] = organism: Homo sapiens; test: as §3
Homo sapiens [12] = organism: Homo sapiens; test: as §4
HepG2 = test: Cytotoxicity against human HepG2 cells assessed as reduction in cell survival after 72 hrs by sulforhodamine B assay; assay type: functional, cell-based
HeLa = test: Cytotoxicity against human HeLa cells assessed as reduction in cell survival after 72 hrs by sulforhodamine B assay; assay type: functional, cell-based
KB = test: Cytotoxicity against human KB cells assessed as reduction in cell survival after 72 hrs by sulforhodamine B assay; assay type: functional, cell-based
[13] = Octanol-water partition coefficient, log P of compound after 1 hr by UV-visible spectrophotometric analysis; assay type: physicochemical
NHDF = test: Cytotoxicity against HDF assessed as reduction in cell survival after 72 hrs by sulforhodamine B assay; assay type: cell-based, Homo sapiens
[14] = as §5

## C#CCO[C@H]1C[C@H]2C[C@@H](C)[C@@H](O[C@H]3CC[C@H](N(C)C)[C@@H](C)O3)/C=C/C=C/C[C@@H](C)OC(=O)C/C=C(\OC)[C@@H]2O1
Staphylococcus aureus [1]
  Activity: inactive
Streptococcus pneumoniae
  Activity: inactive
[2]
  Activity: inactive
[3]; buffer
  solubility: Insoluble
Bacillus spizizenii
  Activity: inactive
[4]
  Activity: inactive
Micrococcus luteus
  Activity: inactive
Staphylococcus aureus [5]
  Activity: inactive

## CO/C1=C\CC(=O)O[C@H](C)C/C=C/C=C/[C@H](O[C@H]2CC[C@H](N(C)C)[C@@H](C)O2)[C@H](C)C[C@@H]2C[C@H](OCc3cn(CC4CCOCC4)nn3)O[C@@H]12
Staphylococcus aureus [1]
  Activity: inactive
Streptococcus pneumoniae
  Activity: inactive
[2]
  Activity: inactive
[3]; buffer
  solubility: Insoluble
Bacillus spizizenii
  Activity: inactive
[4]
  Activity: inactive
Micrococcus luteus
  Activity: inactive
Staphylococcus aureus [5]
  Activity: inactive

## CO/C1=C\CC(=O)O[C@H](C)C/C=C/C=C/[C@H](O[C@H]2CC[C@H](N(C)C)[C@@H](C)O2)[C@H](C)C[C@@H]2C[C@H](OCc3ccc(F)cc3)O[C@@H]12
Staphylococcus aureus [1]
  Activity: inactive
Streptococcus pneumoniae
  Activity: inactive
[2]
  Activity: inactive
[3]; buffer
  solubility: Insoluble
Bacillus spizizenii
  Activity: inactive
Micrococcus luteus
  Activity: inactive

## Cc1cn([C@H]2C[C@H](N=[N+]=[N-])[C@@H](CO)O2)c(=O)[nH]c1=O [ZIDOVUDINE]
[6]
  Ratio IC50: 1.34
MCF7; Homo sapiens, MCF7, 72 h
  IC50: 7.67 µM
[7]
  Ratio IC50: 1.48
[8]
  Ratio IC50: 1.88

## C=CCO[C@H]1C[C@H]2C[C@@H](C)[C@@H](O[C@H]3CC[C@H](N(C)C)[C@@H](C)O3)/C=C/C=C/C[C@@H](C)OC(=O)C/C=C(\OC)[C@@H]2O1
Staphylococcus aureus [1]
  Activity: inactive
Streptococcus pneumoniae
  Activity: inactive
[2]
  Activity: inactive
[3]; buffer
  solubility: Insoluble
Bacillus spizizenii
  Activity: inactive
Micrococcus luteus
  Activity: inactive

## O=c1[nH]c(=O)n([C@H]2C[C@H](O)[C@@H](CO)O2)cc1F [FLOXURIDINE]
[7]
  Ratio IC50: 1.5

## CO/C1=C\CC(=O)O[C@H](C)C/C=C/C=C/[C@H](O[C@H]2CC[C@H](N(C)C)[C@@H](C)O2)[C@H](C)C[C@@H]2C[C@H](OCc3cn(C4CCCCCC4)nn3)O[C@@H]12
[3]; buffer
  solubility: Insoluble

## CO/C1=C\CC(=O)O[C@H](C)C/C=C/C=C/[C@H](O[C@H]2CC[C@H](N(C)C)[C@@H](C)O2)[C@H](C)C[C@@H]2C[C@H](OCc3cn([C@H]4O[C@@H](CO)[C@@H](O)[C@@H](O)[C@@H]4O)nn3)O[C@@H]12
Staphylococcus aureus [1]; isolate 1, 18 h
  MIC: > 85.2 µM
Streptococcus pneumoniae; ATCC 49619, 18 h
  MIC: 10.7 µM (≈ 8 µg/mL)
[2]; ATCC 12228, 18 h
  MIC: > 85.2 µM
Bacillus spizizenii; ATCC 6633, 18 h
  MIC: 85.2 µM (≈ 64 µg/mL)
[4]; ATCC 49134, 18 h
  MIC: > 85.2 µM
Micrococcus luteus; ATCC 10240, 18 h
  MIC: 85.2 µM (≈ 64 µg/mL)
Staphylococcus aureus [5]; isolate 2, 18 h
  MIC: > 85.2 µM

## Nc1ccn([C@@H]2O[C@H](CO)[C@@H](O)[C@@H]2O)c(=O)n1 [CYTARABINE]
[7]
  Ratio IC50: 1.23

## CO/C1=C\CC(=O)O[C@H](C)C/C=C/C=C/[C@H](O[C@H]2CC[C@H](N(C)C)[C@@H](C)O2)[C@H](C)C[C@@H]2C[C@H](OCc3cn(CC4CCCCC4)nn3)O[C@@H]12
[3]; buffer
  solubility: Insoluble

## SPIRAMYCIN [listing 1 of 2 here]
Homo sapiens [9]
  Ratio IC50: 0.9
Staphylococcus aureus [1]
  MIC: 9.49 µM
Homo sapiens [10]
  Ratio IC50: 1.02
Streptococcus pneumoniae
  MIC: 0.3 µM
[2]
  MIC: 2.37 µM
Homo sapiens [11]
  Ratio IC50: 0.9
Bacillus spizizenii
  MIC: 0.59 µM
[4]
  MIC: 2.37 µM
Homo sapiens [12]
  Ratio IC50: 0.94
Micrococcus luteus
  MIC: 0.3 µM
Staphylococcus aureus [5]
  MIC: 4.74 µM

## CO/C1=C\CC(=O)O[C@H](C)C/C=C/C=C/[C@H](O[C@H]2CC[C@H](N(C)C)[C@@H](C)O2)[C@H](C)C[C@@H]2C[C@H](OCc3cn(Cc4ccccc4)nn3)O[C@@H]12
[3]; buffer
  solubility: Insoluble

## CO/C1=C\CC(=O)O[C@H](C)C/C=C/C=C/[C@H](O[C@H]2CC[C@H](N(C)C)[C@@H](C)O2)[C@H](C)C[C@@H]2C[C@H](OCc3cn(C4CCCCC4)nn3)O[C@@H]12
[3]; buffer
  solubility: Insoluble

## CO/C1=C\CC(=O)O[C@H](C)C/C=C/C=C/[C@H](O[C@H]2CC[C@H](N(C)C)[C@@H](C)O2)[C@H](C)C[C@@H]2C[C@H](OCc3cn([C@H]4O[C@@H](CO)[C@H](O)[C@@H](O)[C@@H]4O)nn3)O[C@@H]12
Staphylococcus aureus [1]; isolate 1, 18 h
  MIC: > 85.2 µM
Streptococcus pneumoniae; ATCC 49619, 18 h
  MIC: 10.7 µM (≈ 8 µg/mL)
[2]; ATCC 12228, 18 h
  MIC: 85.2 µM (≈ 64 µg/mL)
Bacillus spizizenii; ATCC 6633, 18 h
  MIC: 85.2 µM (≈ 64 µg/mL)
[4]; ATCC 49134, 18 h
  MIC: 85.2 µM (≈ 64 µg/mL)
Micrococcus luteus; ATCC 10240, 18 h
  MIC: 85.2 µM (≈ 64 µg/mL)
Staphylococcus aureus [5]; isolate 2, 18 h
  MIC: > 85.2 µM

## SPIRAMYCIN [listing 2 of 2 here]
HepG2; hepg2
  IC50: 30.5 µM
HeLa; hela
  IC50: 34.4 µM
[3]; buffer
  solubility: 4500 µg/mL
KB; kb
  IC50: 31.3 µM
MCF7; mcf7
  IC50: 33.1 µM
[13]; 1 h
  logP: 0.58
NHDF; nhdf
  IC50: 31.1 µM

## COC1=C\[C@@H](CC=O)C[C@@H](C)[C@@H](O[C@H]2CC[C@H](N(C)C)[C@@H](C)O2)/C=C/C=C/C[C@@H](C)OC(=O)\C=C\1
[6]
  Ratio IC50: 1.1
Staphylococcus aureus [1]; isolate 1, 18 h
  MIC: 32.7 µM (≈ 16 µg/mL)
HepG2; Homo sapiens, HepG2, 72 h
  IC50: 135 µM
[14]
  Ratio IC50: 1.03
HeLa; Homo sapiens, HeLa, 72 h
  IC50: 127 µM
Streptococcus pneumoniae; ATCC 49619, 18 h
  MIC: 4.08 µM (≈ 2 µg/mL)
[2]; ATCC 12228, 18 h
  MIC: 16.3 µM (≈ 8 µg/mL)
[3]; water, read-out: solubility
  solubility: 700 µg/mL (≈ 1430 µM)
KB; Homo sapiens, KB, 72 h
  IC50: 133 µM
MCF7; Homo sapiens, MCF7, 72 h
  IC50: 131 µM
[13]
  logP at 1 h: 0.74
[7]
  Ratio IC50: 1.05
NHDF; Homo sapiens, NHDF, 72 h
  IC50: 139 µM
Bacillus spizizenii; ATCC 6633, 18 h
  MIC: 16.3 µM (≈ 8 µg/mL)
[4]; ATCC 49134, 18 h
  MIC: 16.3 µM (≈ 8 µg/mL)
[8]
  Ratio IC50: 1.07
Micrococcus luteus; ATCC 10240, 18 h
  MIC: 8.17 µM (≈ 4 µg/mL)
Staphylococcus aureus [5]; isolate 2, 18 h
  MIC: 32.7 µM (≈ 16 µg/mL)

## O=c1[nH]cc(F)c(=O)[nH]1 [FLUOROURACIL]
[7]
  Ratio IC50: 1.45
NHDF; Homo sapiens, NHDF, 72 h
  IC50: 7.02 µM

## CO/C1=C\CC(=O)O[C@H](C)C/C=C/C=C/[C@H](O[C@H]2CC[C@H](N(C)C)[C@@H](C)O2)[C@H](C)C[C@@H]2C[C@H](OCc3cn([C@H]4C[C@H](n5cc(C)c(=O)[nH]c5=O)O[C@@H]4CO)nn3)O[C@@H]12
[3]; buffer
  solubility: Insoluble
